Source: the M2OR odorant receptor database

These compounds were tested against T1, OR2W1 (Homo sapiens) (UniProt Q9Y3N9). Details: stereoisomer not certain.
T1 sequence (whole entry): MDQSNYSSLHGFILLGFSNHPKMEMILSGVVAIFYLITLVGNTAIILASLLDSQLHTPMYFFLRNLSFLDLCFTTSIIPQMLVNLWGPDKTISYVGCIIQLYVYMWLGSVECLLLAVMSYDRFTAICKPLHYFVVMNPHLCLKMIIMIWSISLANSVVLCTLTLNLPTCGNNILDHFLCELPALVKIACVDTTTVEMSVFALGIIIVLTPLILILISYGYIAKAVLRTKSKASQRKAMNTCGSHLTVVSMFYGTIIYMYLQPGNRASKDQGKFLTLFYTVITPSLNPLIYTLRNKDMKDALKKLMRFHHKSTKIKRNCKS
Outline: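 Transient luciferase assays in mammalian cell lines were common, though methods varied by source. The values come from published papers and their supplementary material, with extra details from the original authors when needed. Responsive refers to a measured signal the original authors judged statistically different from baseline, and non-responsive (inactive) to the remainder.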
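Further: active if original authors judged signal statistically different from baseline.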

Row | Compound | odorant receptor agonist call
1 | CSCCC=O | inactive
2 | CCCCCCCCCS | active
3 | CCC(C)C=O (centres undefined) | inactive
4 | CCCCC(CC)CCC(=O)O (centres undefined) | inactive
5 | O=C1Cc2ccccc2O1 | inactive
6 | Cc1c[nH]c2ccccc12 | inactive
7 | CCCC=CC=O | inactive
8 | CCCCCCC(C)=O | active
9 | CCO | inactive
10 | CC(C)=CC1CC(C)CCO1 (centres undefined) | inactive
11 | CC=CC(=O)C1=C(C)CCCC1(C)C | inactive
12 | CC(C)CCCCCCCCCCC=O | inactive
13 | COc1nccnc1C(C)C | inactive
14 | CCC(=O)C1=NCCC1 | inactive
15 | COc1cc(C(=O)O)ccc1O | inactive
16 | CCc1ncc(C)nc1CC | inactive
17 | CCOc1ccc2ccccc2c1 | active

Row | Compound | odorant receptor agonist call
18 | CCCCC(=O)CC(C)=O | active
19 | CCCCCCCC1CCCC(=O)O1 (centres undefined) | inactive
20 | CCCCCCCCCC(=O)[O-].[H+] | inactive
21 | CCCc1ccc(O)c(OC)c1 | inactive
22 | CC(=O)C1=NCCS1 | inactive
23 | Cc1cccc(O)c1 | inactive
24 | CCCC(=O)C(C)=O | active
25 | CC(=O)OCc1ccccc1 | active
26 | CC(=O)C(C)O (centres undefined) | inactive
27 | CCOC(=O)CCC(C)C | active
28 | CC(=O)CC(C)(C)S | inactive
29 | CCCCC(C)=O | active
30 | CCC(=O)C(C)S (centres undefined) | inactive
31 | CC(=O)c1ccccc1N | inactive
32 | CC(=O)C(C)C(C)=O | inactive
33 | CC(C)CC=O | inactive
34 | CC(C)CCO | inactive
